A word on the Kd: it is the concentration at which binding is half-saturated. The low end stands for higher affinity, the high end for lower affinity. What is called LC50 is the concentration that kills 50% of the test population. The low end stands for a more lethal substance, the high end for a less lethal substance. In general, Ki refers to the equilibrium dissociation constant of an inhibitor or competing ligand from its target.

The source of these data is ChEMBL document CHEMBL1157543, “Synthesis and biological evaluation of polysulfated oligosaccharide glycosides as inhibitors of angiogenesis and tumor growth” (J Med Chem, 2010).

Activity calls are given as the source filed them. No cut-off for these calls is given here.

The target in data set [1] is Fibroblast growth factor 1 (Homo sapiens, UniProt P05230). Nature of the data set: Binding affinity to FGF1 by surface plasmon-based solution affinity assay. In a few lines: (§1)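 Surface plasmon resonance solution affinity assay on heparin-coated CM4 chips. Buffer: HBS-EP (10 mM HEPES pH 7.4, 150 mM NaCl, 3.0 mM EDTA, 0.005% polysorbate 20). Kd is the mean of at least duplicate measurements ± SD.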
Chain of Fibroblast growth factor 1 (P05230 whole entry): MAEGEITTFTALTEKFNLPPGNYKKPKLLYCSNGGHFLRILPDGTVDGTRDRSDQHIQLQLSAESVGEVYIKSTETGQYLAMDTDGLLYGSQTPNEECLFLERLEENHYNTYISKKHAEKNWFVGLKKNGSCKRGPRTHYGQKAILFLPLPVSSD

For data set [2], the system named is Plasma. Nature of the data set: Anticoagulant activity in human plasma by heptest. It is filed as functional. The method, boiled down:
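Heptest clot assay. Plasma (centrifuged 1800g, 10 min, used within 30 min) incubated with compound 2 min at 37 °C. Factor Xa added, 2 min at 37 °C, then clotting started with Recalmix; read on a ball coagulometer. Normal range 13–20 s; means of two determinations.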

The next data set has as its system HUVEC. Nature of the data set: Cytotoxicity against HUVEC. It is filed as cell-based. The settings on record: human.
The target of data set [3] is T1, Vascular endothelial growth factor A, long form (Homo sapiens, UniProt P15692).
T1 sequence (P15692 whole entry): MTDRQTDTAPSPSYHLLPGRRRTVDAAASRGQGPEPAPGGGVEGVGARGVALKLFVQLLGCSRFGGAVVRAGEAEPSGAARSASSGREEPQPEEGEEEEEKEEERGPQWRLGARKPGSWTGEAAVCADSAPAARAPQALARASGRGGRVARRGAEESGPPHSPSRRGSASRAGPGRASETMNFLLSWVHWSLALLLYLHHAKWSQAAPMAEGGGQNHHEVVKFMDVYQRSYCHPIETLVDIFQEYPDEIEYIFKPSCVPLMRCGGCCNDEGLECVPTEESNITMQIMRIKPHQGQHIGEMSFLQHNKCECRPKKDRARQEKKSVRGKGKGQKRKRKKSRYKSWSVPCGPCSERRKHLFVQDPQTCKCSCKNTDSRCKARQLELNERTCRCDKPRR
Briefly: Binding affinity to VEGF by surface plasmon-based solution affinity assay. The method, boiled down:
as §1
A general note: Surface plasmon resonance follows binding to a sensor surface in real time, without labels.

In data set [4] the test system is Plasma. Nature of the data set: Anticoagulant activity in human plasma assessed as activated partial thromboplastin time. The data set is classed as functional. The method, boiled down: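 Pooled normal human plasma spiked with compound in PBS at 0.1 mg/mL (methods give a 0–100 μg/mL range); APTT elevation measured. Normal range 26–36 s. Values are means of two determinations.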

Data set [5] addresses Fibroblast growth factor 2 (Homo sapiens, UniProt P09038). Briefly: Binding affinity to FGF2 by surface plasmon-based solution affinity assay. In a few lines: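 Surface plasmon resonance solution affinity assay on heparin-coated CM4 chips. FGF-2 binding run in HBS-EP containing 300 mM NaCl. Kd is the mean of at least duplicate measurements ± SD.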
The next data set concerns the target T2, Heparanase (Homo sapiens, UniProt Q9Y251).
T2 sequence (Q9Y251 whole entry): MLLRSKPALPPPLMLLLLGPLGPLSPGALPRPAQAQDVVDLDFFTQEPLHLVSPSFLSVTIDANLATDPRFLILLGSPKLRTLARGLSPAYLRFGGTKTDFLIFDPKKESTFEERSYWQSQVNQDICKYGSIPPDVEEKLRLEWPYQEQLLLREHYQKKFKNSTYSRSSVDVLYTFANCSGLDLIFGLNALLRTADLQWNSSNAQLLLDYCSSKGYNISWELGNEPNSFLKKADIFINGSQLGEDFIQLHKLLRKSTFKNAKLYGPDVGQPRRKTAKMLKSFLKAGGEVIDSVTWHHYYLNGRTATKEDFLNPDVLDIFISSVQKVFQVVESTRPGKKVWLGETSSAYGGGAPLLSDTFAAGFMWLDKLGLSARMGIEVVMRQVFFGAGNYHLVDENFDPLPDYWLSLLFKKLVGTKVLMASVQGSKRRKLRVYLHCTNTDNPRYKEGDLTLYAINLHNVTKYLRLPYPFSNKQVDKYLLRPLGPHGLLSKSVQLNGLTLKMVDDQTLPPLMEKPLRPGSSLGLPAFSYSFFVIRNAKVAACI
Nature of the data set: Inhibition of human recombinant heparanase. The method, boiled down:
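Recombinant human heparanase assayed by ultrafiltration with 3H-labelled heparan sulfate as substrate (Km = 1.64 μM). Ki values with standard error were derived from inhibition response curves.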

A short description of data set [6]: Toxicity in rat aortic endothelium assessed as microvessel sprouts at 10 and 50 uM after 6 or 7 days. It is filed as tissue-based, Sprague-Dawley, Aorta. The settings on record: ex_vivo, 168 h. In a few lines:
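Aortic ring viability check: on day 6 or 7, compound or medium was withdrawn and complete medium with VEGF (typically 10 ng/mL) was added for up to 7 more days. New microvessel sprouting was taken as a sign of viable tissue.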

The subject of another data set is Aorta. Briefly: Inhibition of angiogenesis in Sprague-Dawley rat aortic endothelium at 10 uM. It is filed as functional, tissue-based. In a few lines:
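Sprague-Dawley rats (2–4 months old): bisected 1 mm thoracic aortic rings embedded in Matrigel in EBM-2 with 2% FCS, no heparin. Compound added in triplicate, medium replenished every 48 h. Microvessel sprouting scored semiquantitatively by two assessors up to day 8. One-way ANOVA with Dunnett's test.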

Chain of Fibroblast growth factor 2 (P09038 143-288 limits assumed): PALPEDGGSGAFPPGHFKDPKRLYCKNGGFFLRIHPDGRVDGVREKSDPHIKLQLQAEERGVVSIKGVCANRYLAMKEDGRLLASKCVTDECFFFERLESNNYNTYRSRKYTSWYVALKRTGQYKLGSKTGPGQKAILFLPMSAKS

Take `O=S(=O)([O-])OC[C@H]1O[C@H](OCCCCCCCCn2cc(-c3ccccc3)nn2)[C@@H](O[C@H]2O[C@H](COS(=O)(=O)[O-])[C@@H](OS(=O)(=O)[O-])[C@H](O[C@H]3O[C@H](COS(=O)(=O)[O-])[C@@H](OS(=O)(=O)[O-])[C@H](O[C@H]4O[C@H](COS(=O)(=O)[O-])[C@@H](OS(=O)(=O)[O-])[C@H](O[C@H]5O[C@H](COS(=O)(=O)[O-])[C@@H](OS(=O)(=O)[O-])[C@H](OS(=O)(=O)[O-])[C@@H]5OS(=O)(=O)[O-])[C@@H]4OS(=O)(=O)[O-])[C@@H]3OS(=O)(=O)[O-])[C@@H]2OS(=O)(=O)[O-])[C@@H](OS(=O)(=O)[O-])[C@@H]1OS(=O)(=O)[O-].[Na+].[Na+].[Na+].[Na+].[Na+].[Na+].[Na+].[Na+].[Na+].[Na+].[Na+].[Na+].[Na+].[Na+].[Na+].[Na+]`: the dissociation constant (Kd) in [1] stood at 0.16 nM; in data set [3], 0.62 nM; in [5] it was 43 nM. Moreover, in the data set on Plasma [2], the Activity was 38.4 s. This compound also gave a 50% lethal concentration (LC50) with HUVEC above 100 µM. Further, the Time in the data set with Plasma [4] came out at 96.9 s. Also, at Heparanase, the inhibition constant (Ki) amounted to 420 nM.
Turning to MUPARFOSTAT SODIUM, the Activity result in [6] was “Toxic”. The same compound returned an LC50 in the data set with HUVEC above 100 µM.
In the case of `CCCCc1ccc(CO[C@H]2O[C@H](COS(=O)(=O)[O-])[C@@H](OS(=O)(=O)[O-])[C@H](OS(=O)(=O)[O-])[C@@H]2O[C@H]2O[C@H](COS(=O)(=O)[O-])[C@@H](OS(=O)(=O)[O-])[C@H](O[C@H]3O[C@H](COS(=O)(=O)[O-])[C@@H](OS(=O)(=O)[O-])[C@H](O[C@H]4O[C@H](COS(=O)(=O)[O-])[C@@H](OS(=O)(=O)[O-])[C@H](OS(=O)(=O)[O-])[C@@H]4OS(=O)(=O)[O-])[C@@H]3OS(=O)(=O)[O-])[C@@H]2OS(=O)(=O)[O-])cc1.[Na+].[Na+].[Na+].[Na+].[Na+].[Na+].[Na+].[Na+].[Na+].[Na+].[Na+].[Na+].[Na+]`, the results for the Kd in data set [1], in [3] and in data set [5] were 0.21 nM, 12 nM and 160 nM, respectively. The Activity in the data set on Plasma [2] came to 49.8 s. The same compound displayed an LC50 in the data set with HUVEC above 100 µM. In addition, the Time in the data set with Plasma [4] is on record as 73.1 s. Besides, at Heparanase, the Ki turned out to be 310 nM.
In the case of `O=S(=O)([O-])OC[C@H]1O[C@H](OCCCCCCCCn2cc(-c3cccc4ccccc34)nn2)[C@@H](O[C@H]2O[C@H](COS(=O)(=O)[O-])[C@@H](OS(=O)(=O)[O-])[C@H](O[C@H]3O[C@H](COS(=O)(=O)[O-])[C@@H](OS(=O)(=O)[O-])[C@H](O[C@H]4O[C@H](COS(=O)(=O)[O-])[C@@H](OS(=O)(=O)[O-])[C@H](O[C@H]5O[C@H](COS(=O)(=O)[O-])[C@@H](OS(=O)(=O)[O-])[C@H](OS(=O)(=O)[O-])[C@@H]5OS(=O)(=O)[O-])[C@@H]4OS(=O)(=O)[O-])[C@@H]3OS(=O)(=O)[O-])[C@@H]2OS(=O)(=O)[O-])[C@@H](OS(=O)(=O)[O-])[C@@H]1OS(=O)(=O)[O-].[Na+].[Na+].[Na+].[Na+].[Na+].[Na+].[Na+].[Na+].[Na+].[Na+].[Na+].[Na+].[Na+].[Na+].[Na+].[Na+]`, the Kd worked out at 0.12 nM in [1], 0.7 nM in data set [3] and 35 nM in [5]. Also, the Activity with Plasma [2] was 20 s. For the same compound, in the data set with HUVEC, the LC50 was above 100 µM. For the same compound, the Time with Plasma [4] worked out at 89 s. In addition, the Ki at Heparanase is 360 nM.
For the compound `O=S(=O)([O-])OC[C@H]1O[C@H](OCc2ccccc2)[C@@H](O[C@H]2O[C@H](COS(=O)(=O)[O-])[C@@H](OS(=O)(=O)[O-])[C@H](O[C@H]3O[C@H](COS(=O)(=O)[O-])[C@@H](OS(=O)(=O)[O-])[C@H](O[C@H]4O[C@H](COS(=O)(=O)[O-])[C@@H](OS(=O)(=O)[O-])[C@H](O[C@H]5O[C@H](COS(=O)(=O)[O-])[C@@H](OS(=O)(=O)[O-])[C@H](OS(=O)(=O)[O-])[C@@H]5OS(=O)(=O)[O-])[C@@H]4OS(=O)(=O)[O-])[C@@H]3OS(=O)(=O)[O-])[C@@H]2OS(=O)(=O)[O-])[C@@H](OS(=O)(=O)[O-])[C@@H]1OS(=O)(=O)[O-].[Na+].[Na+].[Na+].[Na+].[Na+].[Na+].[Na+].[Na+].[Na+].[Na+].[Na+].[Na+].[Na+].[Na+].[Na+].[Na+]`, the Kd in [1] worked out at 0.16 nM; in data set [3], 1.8 nM; in data set [5], 95 nM. The Activity in the data set with Plasma [2] is on record as above 500 s; in [6] it was “Toxic”. Also, in the data set with HUVEC, the LC50 was above 100 µM. Moreover, in the data set on Plasma [4], the Time is above 500 s. Further, the Ki on Heparanase was found to be 370 nM. The outcome in the data set on Aorta was Active.
Take `CCCCCCCCCCCCO[C@H]1O[C@H](COS(=O)(=O)[O-])[C@@H](OS(=O)(=O)[O-])[C@H](OS(=O)(=O)[O-])[C@@H]1O[C@H]1O[C@H](COS(=O)(=O)[O-])[C@@H](OS(=O)(=O)[O-])[C@H](O[C@H]2O[C@H](COS(=O)(=O)[O-])[C@@H](OS(=O)(=O)[O-])[C@H](O[C@H]3O[C@H](COS(=O)(=O)[O-])[C@@H](OS(=O)(=O)[O-])[C@H](O[C@H]4O[C@H](COS(=O)(=O)[O-])[C@@H](OS(=O)(=O)[O-])[C@H](OS(=O)(=O)[O-])[C@@H]4OS(=O)(=O)[O-])[C@@H]3OS(=O)(=O)[O-])[C@@H]2OS(=O)(=O)[O-])[C@@H]1OS(=O)(=O)[O-].[Na+].[Na+].[Na+].[Na+].[Na+].[Na+].[Na+].[Na+].[Na+].[Na+].[Na+].[Na+].[Na+].[Na+].[Na+].[Na+]`: the Kd came out at 6 nM in [1], 12 nM in [3] and 480 nM in [5]. The compound also registered an Activity in the data set with Plasma [2] of 64.2 s. In the data set on HUVEC, the 50% lethal concentration (LC50) was above 100 µM. Moreover, the Time with Plasma [4] was 125.9 s. The Ki at Heparanase was 280 nM.
For the compound `O=S(=O)([O-])OC[C@H]1O[C@H](OCCCCCCCCn2cc(-c3ccccc3)nn2)[C@@H](O[C@H]2O[C@H](COS(=O)(=O)[O-])[C@@H](OS(=O)(=O)[O-])[C@H](O[C@H]3O[C@H](COS(=O)(=O)[O-])[C@@H](OS(=O)(=O)[O-])[C@H](O[C@H]4O[C@H](COS(=O)(=O)[O-])[C@@H](OS(=O)(=O)[O-])[C@H](OS(=O)(=O)[O-])[C@@H]4OS(=O)(=O)[O-])[C@@H]3OS(=O)(=O)[O-])[C@@H]2OS(=O)(=O)[O-])[C@@H](OS(=O)(=O)[O-])[C@@H]1OS(=O)(=O)[O-].[Na+].[Na+].[Na+].[Na+].[Na+].[Na+].[Na+].[Na+].[Na+].[Na+].[Na+].[Na+].[Na+]`, the Kd in data set [1] was determined as 0.28 nM; in data set [3], 10.4 nM; in [5], 140 nM. The Activity in the data set with Plasma [2] is reported as 24.4 s; in data set [6], “Toxic”. Also, in the data set on HUVEC, the LC50 was above 100 µM. Besides, in the data set on Plasma [4], the Time is recorded as 53 s. Moreover, on Heparanase, the Ki is 310 nM.
